# ChEMBL document CHEMBL1152993, “Telithromycin and quinupristin-dalfopristin induce delayed death in Plasmodium falciparum” (Antimicrob Agents Chemother, 2008)
# The source made the active and inactive calls. No cut-off for these calls is given here.
# Columns and labels:
# [1] = system: Plasmodium falciparum; assay: Antiplasmodial activity after 96 hrs against Plasmodium falciparum 3D7 as Malstat LDH activity; type: functional, organism-based; details: for IC50: 3D7, 96 h
# Procedure, shortened: (§1)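 Synchronized ring-stage 3D7 plated at 1% parasitemia. Drugs tested at 1 nM to 100 μM, dissolved in DMSO or water; 0.5% DMSO was the negative control. Cultures kept 48, 72, 96 or 120 h, with medium changed at day 3. Viability read by Malstat parasite lactate dehydrogenase activity. IC50 reported as mean ± SEM.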
# [2] = system: Plasmodium falciparum; assay: Antiplasmodial activity after 72 hrs against Plasmodium falciparum 3D7 as Malstat LDH activity; type: functional, organism-based; details: for IC50: 3D7, 72 h; procedure, shortened: as §1
# [3] = system: Plasmodium falciparum; assay: Antiplasmodial activity after 120 hrs against Plasmodium falciparum 3D7 as Malstat LDH activity; type: functional, organism-based; details: for IC50: 3D7, 120 h; procedure, shortened: as §1
# [4] = system: Plasmodium falciparum; assay: Antiplasmodial activity after 48 hrs against Plasmodium falciparum 3D7 as Malstat LDH activity; type: functional, organism-based; details: for IC50: 3D7, 48 h; procedure, shortened: as §1
# [5] = system: Plasmodium falciparum; assay: Antiplasmodial activity against Plasmodium falciparum 3D7 assessed as multiple-nuclei schizont arrest at IC50 after 96 hrs by transmission electron microscopy; type: functional, organism-based
# Procedure, shortened: (§2)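 Cultures exposed to drug at the 96-h IC50 and collected after 96 h of treatment. Fixed in 1% glutaraldehyde and 4% paraformaldehyde in PBS, then processed for transmission electron microscopy to assess schizont stage and morphology. Untreated parasites served as comparison.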
# [6] = system: Plasmodium falciparum; assay: Antiplasmodial activity against Plasmodium falciparum 3D7 as early schizont maturation arrest at IC50 after 48-120 hrs by giemsa stain; type: functional, organism-based
# Procedure, shortened: (§3)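 Synchronized 3D7 cultures exposed to drug at the 96-h IC50 over three life cycles, with 0.5% DMSO as untreated control. Giemsa smears were taken at 48, 72, 96 and 120 h, and developmental stages were counted at each time point.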
# [7] = system: Plasmodium falciparum; assay: Relative activity against Plasmodium falciparum 3D7 as IC50 ratio after 48 and 96 hrs; type: functional
# [8] = Cmax in human at 12 mg/kg administered as single oral dose; type: ADME, organism-based; set-up: dose 12 mg/kg, route oral; details: in vivo
# [9] = system: Plasmodium falciparum; assay: Antiplasmodial activity against Plasmodium falciparum 3D7 as delayed maturation in first replication and early second cycle arrest at IC50; type: functional, organism-based; procedure, shortened: as §3
# [10] = system: Plasmodium falciparum; assay: Antiplasmodial activity against Plasmodium falciparum 3D7 as late trophozoite to early schizont arrest at IC50 after 48-120 hrs by giemsa stain; type: functional, organism-based; procedure, shortened: as §3
# [11] = system: Plasmodium falciparum; assay: Antiplasmodial activity against Plasmodium falciparum 3D7 as delayed first replication cycle at IC50 after 48-120 hrs by giemsa stain; type: functional; procedure, shortened: as §3
# [12] = system: Plasmodium falciparum; assay: Antiplasmodial activity as ED50 against parasite growth after 96 hrs for Plasmodium falciparum 3D7; type: functional, organism-based; details: 3D7, 96 h; procedure, shortened: as §1
# [13] = system: Plasmodium falciparum; assay: Antiplasmodial activity as ED50 against parasite growth after 48 hrs for Plasmodium falciparum 3D7; type: functional, organism-based; details: 3D7, 48 h; procedure, shortened: as §1
# [14] = system: Plasmodium falciparum; assay: Antiplasmodial activity against Plasmodium falciparum 3D7 as 2xnuclei schizont arrest at IC50 after 96 hrs by transmission electron microscopy; type: functional, organism-based; procedure, shortened: as §2
SMILES,Activity [1],Activity [2],Activity [3],Activity [4],IC50 [1] [nM],IC50 [2] [nM],Activity [5],Activity [6],IC50 [3] [nM],Ratio IC50 [7],IC50 [4] [nM],Cmax [8] [ng/mL],Activity [9],Activity [10],Activity [11] [h],IC50 [12] [µg/mL],IC50 [13] [µg/mL],Activity [14]
CC(=O)NC[C@H]1CN(c2ccc(N3CCOCC3)c(F)c2)C(=O)O1,inactive,inactive,inactive,inactive,–,–,–,–,–,–,–,–,–,–,–,–,–,–
CC[C@H]1OC(=O)[C@H](C)[C@@H](O[C@H]2C[C@@](C)(OC)[C@@H](O)[C@H](C)O2)[C@H](C)[C@@H](O[C@@H]2O[C@H](C)C[C@H](N(C)C)[C@H]2O)[C@](C)(O)C[C@@H](C)CN(C)[C@H](C)[C@@H](O)[C@]1(C)O [AZITHROMYCIN],–,–,–,–,940,4570,Active,Active,410,10,9040,–,–,–,–,–,–,–
C[C@H]1c2cccc(O)c2C(=O)C2=C(O)[C@]3(O)C(=O)C(C(N)=O)=C(O)[C@@H](N(C)C)[C@@H]3[C@@H](O)[C@@H]21.O [DOXYCYCLINE],–,–,–,–,720,1490,Active,Active,120,10,5420,–,–,–,–,–,–,–
CC[C@H]1OC(=O)[C@H](C)C(=O)[C@H](C)[C@@H](O[C@@H]2O[C@H](C)C[C@H](N(C)C)[C@H]2O)[C@](C)(OC)C[C@@H](C)C(=O)[C@H](C)[C@H]2N(CCCCn3cnc(-c4cccnc4)c3)C(=O)O[C@]12C [TELITHROMYCIN],–,–,–,–,280,1040,–,–,440,–,8080,1900,Active,Active,5,0.23,6.56,Active
